The record followed here is ChEMBL document CHEMBL4033718, “A novel serine racemase inhibitor suppresses neuronal over-activation in vivo” (Bioorg Med Chem, 2017).

One test deals with T1, Serine racemase (Mus musculus) (UniProt Q9QZX7).
T1 sequence (whole entry): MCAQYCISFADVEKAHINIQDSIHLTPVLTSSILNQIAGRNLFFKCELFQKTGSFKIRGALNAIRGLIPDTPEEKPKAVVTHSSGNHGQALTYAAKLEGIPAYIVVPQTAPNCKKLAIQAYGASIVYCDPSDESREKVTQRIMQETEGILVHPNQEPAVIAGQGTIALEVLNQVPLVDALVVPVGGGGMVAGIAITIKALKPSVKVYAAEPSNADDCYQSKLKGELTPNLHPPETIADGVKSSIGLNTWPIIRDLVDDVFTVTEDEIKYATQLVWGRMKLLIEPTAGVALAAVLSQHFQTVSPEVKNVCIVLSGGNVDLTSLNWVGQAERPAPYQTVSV
Nature of the test: Inhibition of mouse serine racemase assessed as remaining enzyme activity by measuring D-serine production using L-serine as substrate at 1 mM incubated for > 8 hrs. Summed up:
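Recombinant mouse Srr, 1.25 µg, in 100 mM HEPES pH 8.0 with PLP, 1 mM MgCl2, 5 mM DTT, 1 mM ATP, 20 mM L-Ser and 1 mM inhibitor. Product derivatized with 0.05% DNP in 2 M HCl for 5 min at 30 °C, then EtOH and 10 M NaOH added. A515 read after 10 min at room temperature.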
Regarding `O=C(COc1ccc(Cl)cc1)NCC(=O)Nc1ccc(F)c(F)c1F`, the Activity stood at 35%.

As to `Cc1ccc(/C=C/S(=O)(=O)NCC(=O)OCc2ccc(Cl)c(Cl)c2)cc1`, the Activity worked out at 32%.

Regarding `Cc1ccc(CNC(=O)NCCNS(=O)(=O)c2cccc(Cl)c2)cc1`, the Activity stood at 36%.

The subject of the next test is Mus musculus. Nature of the test: In-vivo inhibition of SRR in Arc-LucTg HL mouse brain assessed as reduction in kainate-induced NMDA-type glutamate receptor activation by measuring decrease in bioluminescence signal at 15 mg/kg, po incubated for 3 hrs followed by kainate treatment measured after 2 hrs relative to control. Type of test: functional. Put shortly: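 Arc-Luc Tg hairless mice, baseline-imaged, then dosed 15 mg/kg p.o. in PEG-400 (vehicle controls) under 1.5% isoflurane. Basal imaging 3 h later, then kainate 20 mg/kg i.p. in saline. Luciferin EF 150 mg/kg i.p. Images at 2, 4 and 6 h: 60 s, 4×4 binning, ear-to-eye ROI, strongest of about 5 reads. Fold change vs 0 h; two-tailed t test.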
As for `O=C(/C=C/c1cc(Br)cc(Br)c1)NC(=S)NNC(=O)Cc1ccccc1`, the “fold change (FC)” value is reported as 1.4.

Another test is filed under the species Homo sapiens. Nature of the test: Inhibition of human serine racemase C2D2 mutant assessed as remaining enzyme activity by measuring D-serine production using L-serine as substrate at 1 mM incubated for > 8 hrs. Summed up:
(§1)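 Recombinant human SRR C2D2 mutant, 8 µg, in 100 mM HEPES pH 8.0 with PLP, 1 mM MgCl2, 5 mM DTT, 1 mM ATP and 20 mM L-Ser. Product derivatized with 0.05% DNP in 2 M HCl for 5 min at 30 °C, then EtOH and 10 M NaOH added. Absorbance at 515 nm read after 10 min at room temperature.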
Take `O=C(/C=C/c1c(F)cc(F)cc1F)NC(=S)NNC(=O)Cc1ccccc1`: the Activity was determined as 38%.

For the compound `O=C(/C=C/c1ccc(Cl)cc1)NC(=S)NNC(=O)Cc1cccs1`, the Activity was found to be 23%.

As to `O=C(Cc1cc(F)cc(F)c1)NNC(=S)NC(=O)Cc1ccccc1`, the Activity is 55%.

For `CC(C)c1ccc(/C=C/C(=O)NC(=S)NNC(=O)Cc2cccs2)cc1`, the Activity is 28%.

For the compound `O=C(/C=C/c1ccc(F)cc1)NC(=S)NNC(=O)Cc1cccs1`, the Activity is 22%.

On to `O=C(/C=C/c1ccc(F)cc1)NC(=S)NNC(=O)c1cccs1`, for which the Activity was determined as 46%.

On to `COc1cccc(OC)c1/C=C/C(=O)NC(=S)NNC(=O)Cc1ccccc1`, for which the Activity was found to be 32%.

Regarding `Cc1ccc(/C=C/C(=O)NC(=S)NNC(=O)Cc2cccs2)cc1`, the Activity was found to be 24%.

Take `O=C(/C=C/c1ccc(C(F)(F)F)cc1)NC(=S)NNC(=O)Cc1cccs1`: the Activity came out at 44%.

For `COc1cccc(OC)c1/C=C/C(=O)NC(=S)NNC(=O)c1cccs1`, the Activity turned out to be 31%.

`O=C(Cc1c(F)cccc1F)NNC(=S)NC(=O)Cc1ccccc1`: the Activity was found to be 61%.

On to `O=C(Cc1ccc(F)cc1)NNC(=S)NC(=O)Cc1ccccc1`, for which the Activity is 62%.

With `O=C(/C=C/c1ccc(F)cc1)NC(=S)NNC(=O)Cc1ccccc1`, the Activity turned out to be 45%.

Take `O=C(Cc1ccc(F)cc1)NNC(=S)NC(=O)Cc1ccc(F)cc1`: the Activity was found to be 49%.

On to `O=C(/C=C/c1c(F)cc(F)cc1F)NC(=S)NNC(=O)Cc1cccs1`, for which the Activity came to 39%.

For `COc1cccc(OC)c1/C=C/C(=O)NC(=S)NNC(=O)Cc1cccs1`, the Activity amounted to 27%.

On to `Cc1ccc(/C=C/S(=O)(=O)NCC(=O)Nc2ccc(OCc3ccccc3)cc2)cc1`, for which the Activity is 41%.

As for `O=C(O)CC(=O)O` [MALONIC ACID], the Activity was determined as 63%.

As to `O=C(/C=C/c1cc(Br)cc(Br)c1)NC(=S)NNC(=O)CCc1ccccc1`, the Activity amounted to 44%.

On to `Cc1cccc(CC(=O)NNC(=S)NC(=O)Cc2ccccc2)c1`, for which the Activity was found to be 53%.

For `Cc1ccc(S(=O)(=O)Nc2ccccc2NC(=O)Nc2ccc(Cl)c(Cl)c2)cc1`, the Activity came to 77%.

`O=C(Cc1cccs1)NNC(=S)NC(=O)Cc1ccccc1`: the Activity was 61%.

Turning to `O=C(/C=C/c1cc(Br)cc(Br)c1)NC(=S)NNC(=O)Cc1ccccc1`, the Activity was determined as 20%.

With `O=C(/C=C/c1cc(Br)cc(Br)c1)NC(=S)NNC(=O)Cc1ccc(F)cc1`, the Activity was 54%.

Molecular target in a further test: not listed separately
Kind of test: Inhibition of human serine racemase C2D2 mutant assessed as remaining enzyme activity by measuring D-serine production using L-serine as substrate incubated for > 8 hrs. Summed up:
as §1
The term IC50 denotes the concentration at which inhibition is half-maximal. In the case of `Cc1ccc(/C=C/S(=O)(=O)NCC(=O)Nc2ccc(OCc3ccccc3)cc2)cc1`, the IC50 stood at 270 µM.

As to `O=C(O)CC(=O)O` [MALONIC ACID], the IC50 was determined as 770 µM.

With `Cc1ccc(S(=O)(=O)Nc2ccccc2NC(=O)Nc2ccc(Cl)c(Cl)c2)cc1`, the IC50 was 280 µM.

`O=C(/C=C/c1cc(Br)cc(Br)c1)NC(=S)NNC(=O)Cc1ccccc1`: the IC50 was determined as 140 µM.
